Experimental data as given in ChEMBL document CHEMBL4610084, “Antibacterial and ATP Synthesis Modulating Compounds from Salvia tingitana” (2020).
In brackets after ≈: the same amount, converted by molar mass.

How the values were obtained:
[1] = system: Staphylococcus aureus; assay: Antibacterial activity against Methicillin-resistant Staphylococcus aureus MB18 after 24 hrs by microdilution assay; assay type: functional; details: MB18, 24 h
Method in brief: (§1)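 Broth microdilution MIC, run as in an earlier cited report. Strains are clinical isolates identified by standard methods and MALDI-TOF; E. faecalis MB19 and MB51 are Ligurian seawater isolates. Highest concentration tested was 128 μg/mL. MICs are given in μg/mL and μM, with oxacillin and vancomycin as reference antibiotics.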

[2] = system: Staphylococcus aureus; assay: Antibacterial activity against Methicillin-resistant Staphylococcus aureus MB188 after 24 hrs by microdilution assay; assay type: functional; details: MB188, 24 h; method in brief: as §1
[3] = system: Staphylococcus epidermidis; assay: Antibacterial activity against Methicillin-resistant Staphylococcus epidermidis MB165 after 24 hrs by microdilution assay; assay type: functional; details: MB165, 24 h; method in brief: as §1
[4] = system: Staphylococcus epidermidis; assay: Antibacterial activity against Methicillin-resistant Staphylococcus epidermidis MB169 after 24 hrs by microdilution assay; assay type: functional; details: MB169, 24 h; method in brief: as §1
[5] = system: Staphylococcus saprophyticus; assay: Antibacterial activity against Staphylococcus saprophyticus MB41 after 24 hrs by microdilution assay; assay type: functional; details: MB41, 24 h
Method in brief: (§2)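 Broth microdilution MIC against clinical or seawater-isolated strains (identified by standard procedures and MALDI-TOF), with compound solutions and testing as in earlier work. MIC reported in μg/mL and μM.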

[6] = system: Staphylococcus capitis; assay: Antibacterial activity against Methicillin-resistant Staphylococcus capitis MB71 after 24 hrs by microdilution assay; assay type: functional; details: MB71, 24 h; method in brief: as §1
[7] = system: Staphylococcus warneri; assay: Antibacterial activity against Methicillin-resistant Staphylococcus warneri MB74 after 24 hrs by microdilution assay; assay type: functional; details: MB74, 24 h; method in brief: as §1
[8] = system: Staphylococcus simulans; assay: Antibacterial activity against Staphylococcus simulans MB94 after 24 hrs by microdilution assay; assay type: functional; details: MB94, 24 h; method in brief: as §2
[9] = system: Staphylococcus lugdunensis; assay: Antibacterial activity against Staphylococcus lugdunensis MB96 after 24 hrs by microdilution assay; assay type: functional; details: MB96, 24 h; method in brief: as §2
[10] = system: Staphylococcus haemolyticus; assay: Antibacterial activity against Methicillin-resistant Staphylococcus haemolyticus MB115 after 24 hrs by microdilution assay; assay type: functional; details: MB115, 24 h; method in brief: as §1
[11] = system: Staphylococcus hominis; assay: Antibacterial activity against Methicillin-resistant Staphylococcus hominis MB124 after 24 hrs by microdilution assay; assay type: functional; details: MB124, 24 h; method in brief: as §1
[12] = system: Enterococcus faecalis; assay: Antibacterial activity against Vancomycin resistant Enterococcus faecalis MB1 after 24 hrs by microdilution assay; assay type: functional; details: MB1, 24 h; method in brief: as §1
[13] = system: Enterococcus faecalis; assay: Antibacterial activity against Vancomycin resistant Enterococcus faecalis MB19 after 24 hrs by microdilution assay; assay type: functional; details: MB19, 24 h; method in brief: as §1
[14] = system: Enterococcus faecalis; assay: Antibacterial activity against Vancomycin resistant Enterococcus faecalis MB51 after 24 hrs by microdilution assay; assay type: functional; details: MB51, 24 h; method in brief: as §1
[15] = system: Enterococcus faecalis; assay: Antibacterial activity against Enterococcus faecalis MB76 after 24 hrs by microdilution assay; assay type: functional; details: MB76, 24 h; method in brief: as §1
[16] = system: Enterococcus faecium; assay: Antibacterial activity against Enterococcus faecium MB2 after 24 hrs by microdilution assay; assay type: functional; details: MB2, 24 h; method in brief: as §2
[17] = system: Enterococcus faecium; assay: Antibacterial activity against Enterococcus faecium MB3 after 24 hrs by microdilution assay; assay type: functional; details: MB3, 24 h; method in brief: as §2
[18] = system: Enterococcus faecium; assay: Antibacterial activity against Enterococcus faecium MB152 after 24 hrs by microdilution assay; assay type: functional; details: MB152, 24 h; method in brief: as §2
[19] = system: Enterococcus avium; assay: Antibacterial activity against Enterococcus avium MB119 after 24 hrs by microdilution assay; assay type: functional; details: MB119, 24 h; method in brief: as §2
[20] = system: Enterococcus casseliflavus; assay: Antibacterial activity against Vancomycin resistant Enterococcus casseliflavus MB159 after 24 hrs by microdilution assay; assay type: functional; details: MB159, 24 h; method in brief: as §1
[21] = system: Enterococcus durans; assay: Antibacterial activity against Enterococcus durans MB113 after 24 hrs by microdilution assay; assay type: functional; details: MB113, 24 h; method in brief: as §2
[22] = system: Enterococcus gallinarum; assay: Antibacterial activity against Vancomycin resistant Enterococcus gallinarum MB111 after 24 hrs by microdilution assay; assay type: functional; details: MB111, 24 h; method in brief: as §1
[23] = system: Enterococcus faecalis; assay: Bacteriostatic activity against Enterococcus faecalis MB1 assessed as ratio of reduction in bacterial growth at 4 times MIC by time kill assay; assay type: functional
Method in brief: (§3)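 Time-kill curves: viable cell counts of susceptible strains recorded with or without compound at 4 × MIC.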

[24] = system: Enterococcus faecium; assay: Bacteriostatic activity against Enterococcus faecium MB152 assessed as ratio of reduction in bacterial growth by measuring order of magnitude at 4 times MIC by time kill assay; assay type: functional; method in brief: as §3
[25] = species on record: Bos taurus; assay: Modulation of ATP synthase in bovine rod outer segments assessed as inhibition of ATP production at 80 ug/ml in presence of Ap5A adenylate kinase inhibitor by luciferin/luciferase chemiluminescent method relative to control
Method in brief: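 Bovine rod OS (5 μg) preincubated 5 min at 37 °C in Tris/HCl pH 7.4 with KCl, EGTA, MgCl2, 0.6 mM ouabain, 0.25 mM Ap5A, 5 mM KH2PO4, 20 mM succinate, 0.35 mM NADH and ampicillin. Synthesis started with 0.1 mM ADP and stopped with perchloric acid. ATP read by luciferin/luciferase luminescence. Samples at 80 μg/mL; 30 μM resveratrol as positive control. Triplicates, ANOVA/Bonferroni.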

[26] = species on record: Bos taurus; assay: Modulation of ATP synthase in bovine rod outer segments assessed as inhibition of ATP hydrolysis at 80 ug/ml in presence of Ap5A adenylate kinase inhibitor by pyruvate kinase/lactate dehydrogenase assay relative to control
[27] = system: Enterococcus faecium; assay: Modulation of ATP synthase in Enterococcus faecium MB152 assessed as inhibition of ATP production at 5 times MIC after 2 hrs by BacTiter-Glo Assay
Method in brief: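 Whole-cell ATP assay. VRE strain grown overnight in Mueller Hinton broth at 37 °C, diluted 1:10^6 in fresh broth and grown 2 h, then adjusted by OD600. Manool added at 5 × MIC. Samples taken at 0 and 2 h and mixed 1:1 with BacTiter-Glo for 5 min at room temperature. Luminescence converted via an ATP standard curve (1–0.001 pmol) to pmol/cfu. Broth serves as negative control. Three experiments in triplicate, Student's t test.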

[28] = system: Staphylococcus aureus; assay: Bacteriostatic activity against Methicillin-resistant Staphylococcus aureus MB18 assessed as ratio of reduction in bacterial growth at 4 times MIC by time kill assay; assay type: functional
[29] = system: Staphylococcus epidermidis; assay: Bacteriostatic activity against Staphylococcus epidermidis MB165 assessed as ratio of reduction in bacterial growth at 4 times MIC by time kill assay; assay type: functional; method in brief: as §3

| SMILES | MIC [1] | MIC [2] | MIC [3] | MIC [4] | MIC [5] | MIC [6] | MIC [7] | MIC [8] | MIC [9] | MIC [10] | MIC [11] | MIC [12] | MIC [13] | MIC [14] | MIC [15] | MIC [16] | MIC [17] | MIC [18] | MIC [19] | MIC [20] | further results |
| --- | --- | --- | --- | --- | --- | --- | --- | --- | --- | --- | --- | --- | --- | --- | --- | --- | --- | --- | --- | --- | --- |
| COC(=O)[C@]1(C)CCC[C@@]2(C)[C@H]1[C@@H](O)C[C@@](C)(O)[C@@H]2CC/C(C)=C/C[C@H]1OC(=O)C=C1C | 286 µM | > 128 µg/mL | 286 µM | > 128 µg/mL | > 128 µg/mL | 286 µM | 286 µM | > 128 µg/mL | > 128 µg/mL | > 128 µg/mL | 286 µM | 143 µM (≈ 64.1 µg/mL) | 286 µM (≈ 128 µg/mL) | 143 µM (≈ 64.1 µg/mL) | 286 µM (≈ 128 µg/mL) | 286 µM | 286 µM (≈ 128 µg/mL) | 143 µM (≈ 64.1 µg/mL) | 143 µM (≈ 64.1 µg/mL) | 143 µM (≈ 64.1 µg/mL) | MIC [21]: 286 µM; MIC [22]: 286 µM (≈ 128 µg/mL); Ratio [23]: 1 - 2; Ratio [24]: 1 - 2; inhibition [25]: 60% |
| C=C[C@@](C)(O)CC[C@H]1C(=C)CC[C@H]2C(C)(C)CCC[C@]12C [MANOOL] | > 128 µg/mL | > 128 µg/mL | > 128 µg/mL | > 128 µg/mL | > 128 µg/mL | > 128 µg/mL | > 128 µg/mL | > 128 µg/mL | > 128 µg/mL | > 128 µg/mL | > 128 µg/mL | 55 µM (≈ 16 µg/mL) | 110 µM (≈ 32 µg/mL) | 55 µM (≈ 16 µg/mL) | 110 µM (≈ 32 µg/mL) | 14 µM | 28 µM (≈ 8.13 µg/mL) | 28 µM (≈ 8.13 µg/mL) | 28 µM (≈ 8.13 µg/mL) | 55 µM (≈ 16 µg/mL) | MIC [21]: 55 µM; MIC [22]: 14 µM (≈ 4.07 µg/mL); Ratio [23]: 1 - 2; Ratio [24]: 1 - 2; inhibition [25]: 60%; inhibition [26]: 92%; inhibition [27]: 30% |
| C=C[C@@](C)(O)CC[C@@H]1[C@@]2(C)CCCC(C)(C)[C@@H]2CC[C@@]1(C)O | 104 µM | 104 µM | 207 µM | 207 µM | 104 µM | 104 µM | 104 µM | 207 µM | 104 µM | 207 µM | 104 µM | 104 µM (≈ 32.1 µg/mL) | 104 µM (≈ 32.1 µg/mL) | 207 µM (≈ 63.9 µg/mL) | 207 µM (≈ 63.9 µg/mL) | 104 µM | 104 µM (≈ 32.1 µg/mL) | 207 µM (≈ 63.9 µg/mL) | 207 µM (≈ 63.9 µg/mL) | 207 µM (≈ 63.9 µg/mL) | MIC [21]: 104 µM; MIC [22]: 207 µM (≈ 63.9 µg/mL); Ratio [23]: 1 - 2; Ratio [24]: 1 - 2; Ratio [28]: 1 - 2; Ratio [29]: 1 - 2; inhibition [25]: 70% |
| CC1=CC(=O)O[C@@H]1C/C=C(\C)CC[C@@H]1[C@@]2(C)CCC[C@@]3(C)C(=O)O[C@@H](C[C@@]1(C)O)[C@H]23 | 308 µM | > 128 µg/mL | 308 µM | > 128 µg/mL | > 128 µg/mL | 154 µM | 308 µM | > 128 µg/mL | 308 µM | > 128 µg/mL | > 128 µg/mL | 154 µM (≈ 64.1 µg/mL) | 308 µM (≈ 128 µg/mL) | 154 µM (≈ 64.1 µg/mL) | 308 µM (≈ 128 µg/mL) | > 128 µg/mL | 308 µM (≈ 128 µg/mL) | 308 µM (≈ 128 µg/mL) | 154 µM (≈ 64.1 µg/mL) | 308 µM (≈ 128 µg/mL) | MIC [21]: > 128 µg/mL; MIC [22]: 154 µM (≈ 64.1 µg/mL); Ratio [23]: 1 - 2; Ratio [24]: 1 - 2; inhibition [25]: 79% |
| CC1=CC(=O)O[C@@H]1[C@@H](O)/C=C(\C)CC[C@@H]1[C@@]2(C)CCC[C@@]3(C)C(=O)O[C@@H](C[C@@]1(C)O)[C@H]23 | 296 µM | > 128 µg/mL | 296 µM | > 128 µg/mL | > 128 µg/mL | 296 µM | 296 µM | > 128 µg/mL | > 128 µg/mL | 296 µM | > 128 µg/mL | 148 µM (≈ 64 µg/mL) | 296 µM (≈ 128 µg/mL) | 296 µM (≈ 128 µg/mL) | 296 µM (≈ 128 µg/mL) | 296 µM | 296 µM (≈ 128 µg/mL) | 148 µM (≈ 64 µg/mL) | 148 µM (≈ 64 µg/mL) | 296 µM (≈ 128 µg/mL) | MIC [21]: 286 µM; MIC [22]: 148 µM (≈ 64 µg/mL) |
